Bioassay records as filed in PubChem BioAssay.
PRMT1 inh: blocks human protein arginine methyltransferase 1 | Q99873 | AID 652257 | recombinant PRMT1, activity-based probe fluorescence polarization | inhibition, % at 2.79 µM | hit rate 1.3% among 370,000;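 active = inhibition above about 21% made by adding two undisclosed values, limit read from the data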
Target sequence (Q99873 whole entry, looked up): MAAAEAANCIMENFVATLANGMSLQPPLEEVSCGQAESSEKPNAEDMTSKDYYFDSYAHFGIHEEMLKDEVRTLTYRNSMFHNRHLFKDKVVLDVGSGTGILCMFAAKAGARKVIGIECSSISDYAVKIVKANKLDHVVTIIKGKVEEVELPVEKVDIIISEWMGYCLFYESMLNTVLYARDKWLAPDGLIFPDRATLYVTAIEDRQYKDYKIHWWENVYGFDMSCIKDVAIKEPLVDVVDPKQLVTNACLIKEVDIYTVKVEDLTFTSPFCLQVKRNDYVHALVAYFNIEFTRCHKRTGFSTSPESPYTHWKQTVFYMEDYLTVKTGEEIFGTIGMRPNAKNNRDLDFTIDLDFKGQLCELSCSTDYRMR
TDP2 absorb: TDP2 (human) inhibition, absorbance primary screen | inhibition, % at 12.8 µM | O95551 | recombinant TDP2, T5PNP hydrolysis, p-nitrophenol absorbance 415 nm | hit rate 0.34% among 370,000;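 active = inhibition above the mean of all tested compounds plus 3 SD, set per campaign, cut at about 25% in these data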;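 also: 0% = DMSO with enzyme and 100% = buffer with substrate but no TDP2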
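test system = human TDP2 enzyme | input = TDP2 enzyme at 120 nM final | medium = 50 mM Tris-HCl pH 7.5 with Mg2+, KCl, DTT, BSA | also added = T5PNP substrate, 5 mM | times = 2 h at 37 °C | technique = epi absorbance | benchmarks = high control without enzyme, low control DMSO plus TDP2 | replication = each compound tested once, singlicate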
PAD4 FP inh: PAD4 (human) enzyme inhibition; Q9UM07; recombinant PAD4, RCA probe fluorescence polarization; inhibition, % at 6.36 µM; hit rate 0.41% among 330,000;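 active = percent inhibition above a cutoff equal to the mean of all tested compounds plus 3 SD, cut at about 15% in these data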;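 also: 0% = PAD4 with RCA probe and DMSO and 100% = probe without PAD4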
GSTO1 inh: counter-screen for RBBP9 inhibitors: inhibitors of human GSTO1 | recombinant GSTO1, activity-based probe fluorescence polarization | inhibition, % at 5.96 µM | hit rate 1.1% among 300,000;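 active = inhibition above the campaign mean inhibition plus 3 SD, cut at about 35% in these data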;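 also: 0% = GSTO1-1 with DMSO and 100% = wells lacking GSTO1-1 enzyme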
Target sequence (P78417 whole entry, looked up): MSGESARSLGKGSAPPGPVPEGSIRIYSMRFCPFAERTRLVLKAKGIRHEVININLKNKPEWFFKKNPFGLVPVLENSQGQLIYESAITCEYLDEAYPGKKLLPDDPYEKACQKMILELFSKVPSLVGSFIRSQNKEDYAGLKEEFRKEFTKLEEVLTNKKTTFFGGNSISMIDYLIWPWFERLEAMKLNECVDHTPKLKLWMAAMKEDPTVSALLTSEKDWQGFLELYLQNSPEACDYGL
Apaf-1 inh: inhibitors of human Apaf-1 apoptosome; O14727; reconstituted apoptosome caspase-3 activity, DEVD-Rh110 fluorescence; inhibition, % at 20 µM; hit rate 0.71% among 330,000; AID 489030; active = inhibition of at least 40% at 20 µM;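 also: plate controls were DMSO wells for no effect and DEVD-CHO caspase inhibitor wells for full effect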
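Assay system: Apoptosome proteins | Medium: pH 7.5 Hepes buffer with CHAPS, BSA, DTT | Also added: Cytochrome c and DEVD-Rh110 substrate | Times: 30 min plus 50 min, RT | Detection: Rhodamine 110 fluorescence at Ex 480/Em 540 nm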
GSTO1 confirm: confirmation of human GSTO1 inhibitors | recombinant GSTO1, probe fluorescence polarization | hit rate 54% among 2,400 | inhibition, % at 5.96 µM | shares compounds with GSTO1 inh | AID 2176;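 active = inhibition above the primary screen's cutoff, its mean inhibition plus 3 SD, cut at about 35% in these data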;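 also: loss of polarization as inhibitors block binding of rhodamine sulfonate ester activity probe; 0% = GSTO1 with DMSO and 100% = wells lacking GSTO1 enzyme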
PAD4 confirm: confirmation of human PAD4 inhibitors; shares compounds with PAD4 FP inh; recombinant PAD4, RCA probe fluorescence polarization; inhibition, % at 6.36 µM; hit rate 28% among 1,200;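 active = mean inhibition across replicates above the hit cutoff set by the earlier primary screen, cut at about 15% in these data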;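 also: inhibitors block active-site labeling by the probe so polarization falls; 0% = PAD4 with probe and DMSO and 100% = probe without PAD4 enzyme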
Apaf-1 inh conf2: confirmation of Apaf-1 inhibitors | hit rate 25% among 1,800 | reconstituted apoptosome, caspase-3 DEVD-Rh110 fluorescence | shares compounds with Apaf-1 inh | inhibition, % at 20 µM;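 active = mean inhibition of at least 40% at 20 µM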;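 also: plate controls were DMSO wells for no effect and DEVD-CHO caspase inhibitor control wells for full effect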
Rh110 quench: counter-screen for Apaf-1 inhibitors: fluorescence interference; shares compounds with Apaf-1 inh; Rh110 fluorescence interference, quenched caspase reaction; activation (fluorescence interference), % at 20 µM; 1,800 tested, under 10 active; AID 504615;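 active = signal rise of 40% or more at 20 µM, treated as a fluorescence artifact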
Fluor interf inh: shows fluorescence interference in the Apaf-1 inhibitor assay format; IC50, µM; fluorescence interference counterscreen, Apaf-1 assay format; 460 tested, under 10 active; shares compounds with Apaf-1 inh; call rule not given here
PRMT1 confirm: PRMT1 (human) inhibition, FP confirmation; shares compounds with PRMT1 inh; inhibition, % at 2.79 µM; recombinant His-PRMT1, activity-based probe fluorescence polarization; hit rate 42% among 3,300;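 active = mean inhibition across replicates above the hit cutoff derived for the earlier primary screen, cut at about 22% in these data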
TDP2 confirm: human TDP2 inhibition, confirmation; recombinant human TDP2, absorbance read-out; shares compounds with TDP2 absorb; hit rate 22% among 1,100; inhibition, % at 12.8 µM; in the data active = inhibition above about 25%;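 also: 0% = vehicle with enzyme and 100% = no enzyme buffer only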
* marks the source's active call; other numbers are inactive results; nt = not tested or not shown. Most compounds without a hit are left out; they make up all but 2.6% or so of the library.

SMILES	PRMT1 inh	TDP2 absorb	PAD4 FP inh	GSTO1 inh	Apaf-1 inh	PAD4 confirm	others
COc1ccccc1-n1c(-c2ccccc2Cl)nc2ccccc2c1=O	-2.4	1.8	3.9	-3.6	5.7	nt
C[CH2][Hg][S]c1ccccc1C(=O)O	83.7*	0.1	37.7*	19.4	21.1	50.1*
O=C(NC1CCCCC1)Oc1cc2oc(=O)sc2cc1Cl	85.5*	29.5*	2.2	54.6*	9.7	nt	GSTO1 confirm=12.6;TDP2 confirm=12.4
S=P(N1CCOCC1)(N1CC1)N1CC1	3.6	-3.9	nt	nt	nt	nt
CCCCn1c(NC(=O)c2ccco2)c(C(=O)OCC)c2nc3ccccc3nc21	40.8*	79.3*	55.0*	87.3*	82.6*	13.7	GSTO1 confirm=86.8*;Apaf-1 inh conf2=79.8*;Rh110 quench=1.3;Fluor interf inh=>100;PRMT1 confirm=7.7;TDP2 confirm=76.5*
COc1ccccc1/C=N/N=C(/N)N[N+](=O)[O-]	-0.8	-5.9	15.6*	1.1	-21.3	5.4
Nc1c(C(=O)NCCCc2ccccc2)c2nc3ccccc3nc2n1Cc1cccs1	1.4	59.9*	-13.2	57.7*	83.8*	nt	GSTO1 confirm=-0.7;Apaf-1 inh conf2=35.0;Rh110 quench=9.9;TDP2 confirm=2.2
CN(C)c1ccc(/C=C/C=C/c2sc3ccccc3[n+]2C)cc1	-0.4	-3.9	-6.7	-7.8	-0.4	nt
NC(Cc1ccccc1Cl)c1nn[nH]n1 (stereo not drawn)	-0.7	13.1	nt	nt	nt	nt
C=CCn1c(O)c(C(C)=Nc2ccc(N(CC)CC)cc2)c(=O)[nH]c1=O	18.6	1.6	18.8*	14.1	26.8	-6.9
Cc1cnc(NC(=O)CN2CCCCC2)s1	3.9	3.9	4.2	-1.2	4.1	nt
COC(=O)C1=C(c2ccc(OCc3ccccc3)cc2)C[C@@H]2CC[C@H]1N2C(=O)NC1CCN(Cc2ccccc2)CC1	nt	nt	-3.2	nt	57.7*	nt	Apaf-1 inh conf2=22.6;Rh110 quench=10.0
O=C(c1ccccc1F)N1CCC2(CC1)OCCO2	-2.4	-4.7	-3.5	6.5	3.8	nt
CC1=C2C3OC(=O)C(C)C3CC[C@@]2(C)C=CC1=O (stereo partly drawn)	2.7	2.7	-3.7	9.8	-9.0	nt
COc1cc(C(c2c(C)[nH]n(-c3ccccc3)c2=O)c2c(C)[nH]n(-c3ccccc3)c2=O)cc(OC)c1OC	1.2	89.5*	69.5*	79.2*	91.8*	3.5	Apaf-1 inh conf2=62.1*;Rh110 quench=-3.1;Fluor interf inh=>100;TDP2 confirm=56.0*
COc1c2c(cc3c1OCO3)CCN(C)C2	3.2	0.3	-0.1	6.6	-8.4	nt
Cc1cccc(N=C2c3cc([N+](=O)[O-])ccc3-c3c2cc([N+](=O)[O-])cc3[N+](=O)[O-])c1	-1.4	6.0	nt	nt	nt	nt
C[C@H](CO)N1C[C@H](C)[C@H](CN(C)C(=O)Oc2cccc3ccccc23)OCc2cnnn2CCCC1=O	-2.8	-2.8	nt	nt	nt	nt
COCCCn1c(N)c(C(=O)NCCC(C)C)c2nc3ccccc3nc21	3.0	40.8*	-10.3	38.9*	90.6*	nt	GSTO1 confirm=64.1*;Apaf-1 inh conf2=52.1*;Rh110 quench=6.5;Fluor interf inh=>100;TDP2 confirm=0.5
CCOC(=O)CNC(=O)N1Cc2cc(Br)ccc2-n2nncc2C1	-1.0	-1.2	nt	nt	nt	nt
CCCCn1c(NS(=O)(=O)c2ccc(C)cc2)c(C(=O)OCC)c2nc3ccccc3nc21	2.4	71.2*	66.2*	82.2*	90.3*	-2.6	Apaf-1 inh conf2=26.9;Rh110 quench=6.7;TDP2 confirm=36.2*
CCOc1cccc(OCC)c2c(C)[n+](CC3CCCO3)c(C)c1-2 (stereo not drawn)	nt	nt	14.8*	28.6	8.9	-5.7
COC(=O)C(O)(c1c(C)[nH]n(-c2ccccc2)c1=O)C(F)(F)F (stereo not drawn)	4.5	26.7*	4.5	50.1*	78.6*	nt	GSTO1 confirm=52.4*;Apaf-1 inh conf2=52.3*;Rh110 quench=-6.8;Fluor interf inh=>100;TDP2 confirm=44.5*
COc1cc2c(cc1OC)-c1c(OC)c(OC)cc3c1C(C2)N(C)CC3 (stereo not drawn)	0.2	51.9*	47.2*	69.6*	95.1*	26.0*	GSTO1 confirm=78.2*;TDP2 confirm=59.9*
O=C(CN1C(=O)CN=C(c2ccccc2)c2cc(Cl)ccc21)NC1CCCCC1	3.1	-7.7	nt	nt	nt	nt
SMILES	PRMT1 inh	TDP2 absorb	PAD4 FP inh	GSTO1 inh	Apaf-1 inh	PAD4 confirm	others
COc1cc2c(cc1O)C[C@H]1NCCc3cc4c(c-2c31)OCO4	-0.4	-10.2	2.5	54.6*	71.0*	nt	GSTO1 confirm=20.7;Apaf-1 inh conf2=36.0;Rh110 quench=1.2
COc1cc2c(cc1OC)-c1c3c(cc4c1[C@@H](C2)N(C)CC4)OCO3	-2.1	56.2*	56.9*	78.6*	97.5*	-9.0	GSTO1 confirm=69.8*;TDP2 confirm=52.1*
Fc1cccc(F)c1-c1nc(-c2ccc(Cl)cc2)no1	9.0	-7.6	1.1	-3.5	15.3	nt
NC(N)=N/N=C/c1cn(-c2ccccc2)nc1-c1cccs1	-4.6	-17.9	-10.1	-26.3	40.9*	nt	Apaf-1 inh conf2=14.4;Rh110 quench=14.7
C[n+]1c(-c2ccccc2)sc2ccccc21	34.8*	6.1	14.8*	2.6	-4.6	6.2
COc1ccc(CN2Cc3cc(N4CCOCC4)ccc3-n3nncc3C2)cc1	-1.8	0.8	nt	nt	nt	nt
Cc1ccc(C(C)C)c(OCC#CCN2CCCC2)c1	-7.5	-11.0	-5.9	9.6	3.5	nt
O=c1c2ccccc2nc(-c2cccs2)n1-c1ccccc1	-1.3	3.0	-0.1	1.2	13.7	nt
CCC(=O)OC1(Cc2ccc(CC)cc2)CC(C)N(C)CC1C (stereo not drawn)	-0.7	-4.4	3.1	2.8	-16.8	nt
COc1ccc(CC2NCC(O)C2OC(C)=O)cc1 (stereo not drawn)	-5.7	0.9	nt	nt	nt	nt
CN1C(=O)C(=Cc2ccccc2OCCOc2ccc([N+](=O)[O-])cc2)C(=O)N(C)C1=O	8.8	15.1	-2.9	-3.1	7.7	nt
CCN1/C(=C\C=C\C2=[N+](CC)c3ccccc3C2(C)C)C(C)(C)c2ccccc21	nt	nt	145.3*	-351.7	56.4*	100.6*
